Four compounds from ChEMBL document CHEMBL1143453 (Bioorg Med Chem Lett, 2005) can be followed below.

The Ki is the equilibrium dissociation constant of an inhibitor or competing ligand from its target. The low end stands for tighter binding, the high end for weaker binding.

The structures appear in SMILES notation.

The target in assay [1] is T1, Alpha-1D adrenergic receptor (Rattus norvegicus) (UniProt P23944).
T1 sequence (whole entry): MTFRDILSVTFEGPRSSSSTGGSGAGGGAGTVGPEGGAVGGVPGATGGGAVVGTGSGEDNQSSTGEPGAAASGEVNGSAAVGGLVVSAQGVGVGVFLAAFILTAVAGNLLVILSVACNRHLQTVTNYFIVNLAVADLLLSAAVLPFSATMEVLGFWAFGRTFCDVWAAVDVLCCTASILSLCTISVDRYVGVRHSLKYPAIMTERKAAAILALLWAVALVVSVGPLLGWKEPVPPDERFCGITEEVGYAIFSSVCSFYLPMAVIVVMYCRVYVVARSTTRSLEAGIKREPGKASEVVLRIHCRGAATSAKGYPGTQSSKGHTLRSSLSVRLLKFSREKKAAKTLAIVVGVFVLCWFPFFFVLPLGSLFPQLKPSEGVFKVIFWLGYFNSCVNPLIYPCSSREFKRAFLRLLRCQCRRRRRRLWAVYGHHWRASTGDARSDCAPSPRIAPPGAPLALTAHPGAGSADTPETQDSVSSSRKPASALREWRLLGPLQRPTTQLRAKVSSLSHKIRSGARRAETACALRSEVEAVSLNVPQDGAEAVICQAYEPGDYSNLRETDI
The assay can be described thus: Potency against alpha-1D adrenergic receptor is determined by phenylephrine-induced contractions in rat. It is filed as functional. The gist of the method: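 Isolated rat aorta contracted with phenylephrine, with cumulative concentration–response curves run with and without antagonist. KB = antagonist concentration/(dose ratio − 1) by Schild, where dose ratio is the phenylephrine EC50 with antagonist over EC50 without. Means with 95% confidence limits, N = 4–6 experiments.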

For assay [2], the target named is T2, Alpha-1B adrenergic receptor (Homo sapiens, UniProt P35368).
T2 sequence (P35368 whole entry): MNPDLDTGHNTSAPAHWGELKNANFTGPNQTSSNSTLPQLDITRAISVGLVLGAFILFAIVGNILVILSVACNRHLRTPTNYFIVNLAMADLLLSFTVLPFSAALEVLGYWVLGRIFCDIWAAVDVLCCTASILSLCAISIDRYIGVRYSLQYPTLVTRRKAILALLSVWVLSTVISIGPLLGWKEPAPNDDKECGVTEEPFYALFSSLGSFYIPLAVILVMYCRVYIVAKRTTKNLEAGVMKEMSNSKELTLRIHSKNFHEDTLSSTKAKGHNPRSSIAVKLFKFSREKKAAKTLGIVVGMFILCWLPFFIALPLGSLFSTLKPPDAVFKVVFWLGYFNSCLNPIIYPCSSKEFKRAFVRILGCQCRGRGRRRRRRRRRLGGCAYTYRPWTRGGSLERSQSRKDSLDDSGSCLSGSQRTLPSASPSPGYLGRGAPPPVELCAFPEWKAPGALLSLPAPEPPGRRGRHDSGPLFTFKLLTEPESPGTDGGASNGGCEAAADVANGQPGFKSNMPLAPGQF
The assay can be described thus: Binding affinity towards human alpha-1B adrenergic receptor expressed in human embryonic kidney (HEK293) cells.

Assay [3] addresses T3, Alpha-1D adrenergic receptor (Homo sapiens, UniProt P25100).
T3 sequence (P25100 whole entry): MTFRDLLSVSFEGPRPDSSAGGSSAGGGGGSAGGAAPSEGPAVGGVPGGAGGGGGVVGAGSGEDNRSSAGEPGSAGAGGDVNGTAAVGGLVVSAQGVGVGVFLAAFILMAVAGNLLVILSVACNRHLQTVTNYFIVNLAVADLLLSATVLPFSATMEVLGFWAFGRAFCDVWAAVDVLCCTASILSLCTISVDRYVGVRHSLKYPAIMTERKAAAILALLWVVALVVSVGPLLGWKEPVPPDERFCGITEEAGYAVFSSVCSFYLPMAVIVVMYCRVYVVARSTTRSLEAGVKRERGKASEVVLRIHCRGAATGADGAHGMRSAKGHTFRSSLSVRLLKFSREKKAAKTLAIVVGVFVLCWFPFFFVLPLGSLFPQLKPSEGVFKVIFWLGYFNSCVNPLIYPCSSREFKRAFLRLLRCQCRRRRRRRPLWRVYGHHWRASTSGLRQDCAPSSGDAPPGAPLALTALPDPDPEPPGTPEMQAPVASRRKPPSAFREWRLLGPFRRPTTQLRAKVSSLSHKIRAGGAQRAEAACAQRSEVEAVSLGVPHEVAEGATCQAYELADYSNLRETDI
The assay can be described thus: Binding affinity towards human alpha-1D adrenergic receptor expressed in human embryonic kidney (HEK293) cells.

In assay [4] the target is T4, Alpha-2A adrenergic receptor (Homo sapiens, UniProt P08913).
T4 sequence (P08913 whole entry): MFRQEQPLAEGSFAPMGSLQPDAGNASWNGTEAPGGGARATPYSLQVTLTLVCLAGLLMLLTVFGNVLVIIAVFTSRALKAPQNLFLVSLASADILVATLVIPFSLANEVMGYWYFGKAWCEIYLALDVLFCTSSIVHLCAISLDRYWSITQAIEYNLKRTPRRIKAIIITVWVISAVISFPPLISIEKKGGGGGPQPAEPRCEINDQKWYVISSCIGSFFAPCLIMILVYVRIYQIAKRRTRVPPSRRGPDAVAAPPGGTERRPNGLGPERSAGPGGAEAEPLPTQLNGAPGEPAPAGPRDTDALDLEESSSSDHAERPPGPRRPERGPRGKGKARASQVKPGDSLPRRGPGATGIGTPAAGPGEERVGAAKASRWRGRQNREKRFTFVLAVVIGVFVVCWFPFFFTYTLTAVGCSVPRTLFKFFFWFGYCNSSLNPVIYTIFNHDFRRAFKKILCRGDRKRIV
The assay can be described thus: (§1) Binding affinity towards human alpha-2A adrenergic receptor expressed in Chinese Hamster ovary (CHO) cells. The assay is classed as cell-based.

For assay [5], the target named is T5, Alpha-2B adrenergic receptor (Homo sapiens, UniProt P18089).
T5 sequence (P18089 whole entry): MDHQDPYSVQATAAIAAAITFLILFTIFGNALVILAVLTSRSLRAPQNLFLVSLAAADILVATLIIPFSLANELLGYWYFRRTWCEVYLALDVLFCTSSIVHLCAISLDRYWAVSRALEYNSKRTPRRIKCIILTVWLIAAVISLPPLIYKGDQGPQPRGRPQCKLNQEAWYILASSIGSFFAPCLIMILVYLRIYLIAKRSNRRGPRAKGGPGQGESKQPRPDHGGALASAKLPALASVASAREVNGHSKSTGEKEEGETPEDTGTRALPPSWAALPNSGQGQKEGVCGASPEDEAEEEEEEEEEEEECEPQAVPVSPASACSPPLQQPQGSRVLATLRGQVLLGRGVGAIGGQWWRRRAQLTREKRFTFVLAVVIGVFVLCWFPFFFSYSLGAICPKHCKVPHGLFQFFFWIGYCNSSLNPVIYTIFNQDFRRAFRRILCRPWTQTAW
The assay can be described thus: Binding affinity towards human alpha-2B adrenergic receptor expressed in Chinese Hamster ovary (CHO) cells. The assay is classed as cell-based.

Assay [6] addresses T6, Alpha-1A adrenergic receptor (Homo sapiens, UniProt P35348).
T6 sequence (P35348 whole entry): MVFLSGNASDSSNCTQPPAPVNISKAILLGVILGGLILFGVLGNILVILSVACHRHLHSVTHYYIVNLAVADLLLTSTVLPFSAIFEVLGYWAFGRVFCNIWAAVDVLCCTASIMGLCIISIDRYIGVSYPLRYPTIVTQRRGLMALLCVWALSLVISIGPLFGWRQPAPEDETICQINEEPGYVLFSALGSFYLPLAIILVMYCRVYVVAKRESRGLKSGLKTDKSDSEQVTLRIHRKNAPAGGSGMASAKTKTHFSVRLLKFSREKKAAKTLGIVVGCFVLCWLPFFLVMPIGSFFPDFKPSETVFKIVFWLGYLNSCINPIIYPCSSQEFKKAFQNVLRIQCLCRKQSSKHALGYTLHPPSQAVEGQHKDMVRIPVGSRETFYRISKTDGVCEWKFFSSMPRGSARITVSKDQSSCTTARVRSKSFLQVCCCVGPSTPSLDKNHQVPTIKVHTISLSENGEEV
The assay can be described thus: Binding affinity towards alpha-1A adrenergic receptor expressed in human embryonic kidney (HEK293) cells. It is filed as cell-based.

The target of assay [7] is T7, Alpha-2C adrenergic receptor (Homo sapiens, UniProt P18825).
T7 sequence (P18825 whole entry): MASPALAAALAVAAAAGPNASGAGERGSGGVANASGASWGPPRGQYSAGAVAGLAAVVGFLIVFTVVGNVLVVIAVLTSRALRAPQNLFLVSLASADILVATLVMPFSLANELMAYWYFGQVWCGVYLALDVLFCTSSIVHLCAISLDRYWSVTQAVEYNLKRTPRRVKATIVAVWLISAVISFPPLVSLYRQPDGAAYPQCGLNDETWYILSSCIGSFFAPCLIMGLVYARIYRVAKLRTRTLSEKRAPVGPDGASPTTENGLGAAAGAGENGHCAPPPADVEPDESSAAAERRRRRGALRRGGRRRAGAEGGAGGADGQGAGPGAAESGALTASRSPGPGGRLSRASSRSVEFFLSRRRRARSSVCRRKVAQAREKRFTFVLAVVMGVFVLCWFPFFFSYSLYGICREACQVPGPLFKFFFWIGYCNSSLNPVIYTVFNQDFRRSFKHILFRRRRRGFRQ
The assay can be described thus: Binding affinity towards human alpha-2C adrenergic receptor expressed in Chinese Hamster ovary (CHO) cells. It is filed as cell-based.

The target in assay [8] is T4, Alpha-2A adrenergic receptor. The description is as §1. It is filed as functional, cell-based.

In the case of `Cc1ccc(N(NC2=NCCN2)c2cccc(O)c2)cc1`, the Kb in assay [1] came to 2.9 nM. Also, the Ki in assay [2] is 843 nM; in assay [3], 49.7 nM; in assay [4] it was 23.8 nM; in assay [5] it was 18 nM; in assay [6], 26.8 nM; in assay [7] it was 12.8 nM.

For `COc1cccc(N(NC2=NCCO2)c2ccc(C)cc2)c1`, the Kb in assay [1] was > 30000 nM. For the same compound, the values for the Ki in assay [8] and in assay [6] were 24600 nM and 5740 nM, respectively.

`COc1cccc(N(NC2=NCCN2)c2ccc(C)cc2)c1` gave a Kb in assay [1] of 7.4 nM. The Ki worked out at 103 nM in assay [2]; 17.5 nM in assay [3]; 6.3 nM in assay [4]; 7.3 nM in assay [5]; 19.9 nM in assay [6]; 3.8 nM in assay [7].

On to `Cc1ccc(N(NC2=NCCO2)c2cccc(O)c2)cc1`, for which the Kb in assay [1] was found to be 13000 nM. For the same compound, the Ki in assay [4] is 18600 nM; in assay [6] it was 5620 nM.
